Laboratory results reported in PMC5473336 (Journal of medicinal chemistry, 2016).
“Also recorded” adds a separate entry of the source. Like-named read-outs stand apart in the source and are kept apart here.

Key:
[1] = Stability on exposure to air; assay type: physicochemical; conditions: room temperature; oxidizes to compound 8
RAD51 [2] = target: T1, RAD51 (Homo sapiens, UniProt Q06609); test: Fluorescence polarization-based RAD51-DNA binding assay
T1 sequence (Q06609 1-339): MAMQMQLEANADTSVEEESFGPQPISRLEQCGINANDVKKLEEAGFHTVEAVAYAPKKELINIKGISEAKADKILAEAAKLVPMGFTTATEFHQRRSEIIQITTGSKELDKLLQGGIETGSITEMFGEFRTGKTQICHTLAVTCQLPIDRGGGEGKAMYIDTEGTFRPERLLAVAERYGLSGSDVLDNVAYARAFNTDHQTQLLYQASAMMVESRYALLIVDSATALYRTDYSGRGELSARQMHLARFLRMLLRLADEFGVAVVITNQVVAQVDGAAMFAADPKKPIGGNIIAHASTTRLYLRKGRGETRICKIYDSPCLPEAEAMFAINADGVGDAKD

293-DR-GFP cells [3] = test: DR-GFP assay of cellular HR activity; assay type: cell-based, human; conditions: 24 h, relative to 1 and 8
[4] = tested on: U2OS, PC-3, and MCF-7 tumor cell lines; test: Clonogenic survival assay after ionizing radiation; assay type: cell-based; conditions: compound given immediately after irradiation, for the duration of outgrowth
Procedure, shortened: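 X-ray irradiation at 1.5 Gy/min of subconfluent flask cultures, then trypsinized and seeded at 1000–1500 cells/well in complete medium with 0.5% DMSO plus compound at the indicated dose. Grown 7–11 days until colonies reached at least 50 cells, then fixed and stained in 6% glutaraldehyde + 0.5% crystal violet. Colonies counted automatically. PC-3 kept in DMEM:F12 (1:1), 10% FCS, penicillin/streptomycin.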

293-SA-GFP cells [5] = test: Single-strand annealing; assay type: cell-based, human; conditions: concentration range that inhibits HR, 24 h post-transfection
Procedure, shortened: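 Cells electroporated in Opti-MEM with 37.5 μg/mL I-SceI plasmid (pCBASce) or empty pCAGGS vector at 325 V, 975 μF. Then seeded in complete DMEM + 0.5% DMSO with compound and grown out 24 h. Harvested into PBS with 1 μg/mL 7-AAD for flow cytometry, gating out dead/apoptotic cells by size, shape and 7-AAD. Read-out is the GFP-positive fraction of live cells; three replicates, standard error.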

E. coli RecA protein = E. coli RecA protein (Escherichia coli, UniProt P0A7G6); test: Gel-based D-loop assay with bacterial recombinase; assay type: biochemical; conditions: selectivity versus human RAD51
Sequence of E. coli RecA protein (P0A7G6 whole entry): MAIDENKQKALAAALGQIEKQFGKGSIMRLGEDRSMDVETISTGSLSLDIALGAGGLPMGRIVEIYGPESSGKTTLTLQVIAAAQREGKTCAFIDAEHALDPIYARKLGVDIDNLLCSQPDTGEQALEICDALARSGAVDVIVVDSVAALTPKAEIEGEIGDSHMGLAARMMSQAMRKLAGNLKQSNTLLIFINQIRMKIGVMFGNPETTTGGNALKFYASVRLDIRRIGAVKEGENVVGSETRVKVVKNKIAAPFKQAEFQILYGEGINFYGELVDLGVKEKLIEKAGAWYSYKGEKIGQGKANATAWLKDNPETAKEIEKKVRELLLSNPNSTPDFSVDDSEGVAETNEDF

[6] = target: T2, S. cerevisiae Rad51 and Rad52 proteins (Saccharomyces cerevisiae, UniProt P25454); test: Gel-based D-loop assay with yeast recombinase; assay type: biochemical; conditions: selectivity versus human RAD51
T2 sequence (P25454 1-400): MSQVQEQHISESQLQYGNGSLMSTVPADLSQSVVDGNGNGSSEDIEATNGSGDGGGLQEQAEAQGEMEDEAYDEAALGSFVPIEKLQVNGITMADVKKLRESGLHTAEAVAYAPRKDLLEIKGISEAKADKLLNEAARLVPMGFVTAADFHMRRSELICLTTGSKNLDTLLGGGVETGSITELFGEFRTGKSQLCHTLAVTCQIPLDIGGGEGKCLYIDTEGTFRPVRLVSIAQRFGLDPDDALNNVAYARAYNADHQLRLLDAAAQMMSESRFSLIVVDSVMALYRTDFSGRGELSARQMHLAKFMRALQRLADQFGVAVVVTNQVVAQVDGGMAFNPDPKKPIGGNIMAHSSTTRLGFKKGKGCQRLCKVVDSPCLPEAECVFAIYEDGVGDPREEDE

293-DR-GFP cells [7] = test: RAD51 cytological focus formation after irradiation; assay type: cell-based, human; conditions: IR-induced, 8 h time course
RAD51 [8] = target: T1, RAD51; test: Gel-based D-loop assay; assay type: biochemical
human cells = conditions: following irradiation; cited from earlier work
RAD51 [9] = conditions: cited from earlier work
RAD51 [10] = conditions: cited from earlier work; remark: listed apart in the source
293-SA-GFP cells [11] = conditions: previously demonstrated; cited from earlier work

Question: What does the source list for `COc1ccc2c(c1)NC(c1ccc(N(C)C)cc1)c1cccn1-2` (racemic) [Compound 7, 4-(7-Methoxy-4,5-dihydropyrrolo[1,2-a][13]quinoxalin-4-yl)-N,N-dimethylaniline]?
Answer: stability when exposed to air (in words) [1]: not stable; influence on RAD51-ssDNA binding (in words) (RAD51 [2]): significant stimulatory activity; ssDNA binding IC50 (RAD51 [2]; Stim: compound is a stimulator): Stim; Emax (RAD51 [2]; read-out: ssDNA binding max effect, ↑ compound stimulates RAD51-ssDNA binding): 47 ± 33%; inhibitory activity in cell-based HR assay (in words) (293-DR-GFP cells [3]): comparable to that of 1 and 8

Question: For `CCNc1ccc(-c2nc3ccccc3n3cccc23)cc1` [Compound 9h, N-Ethyl-4-(pyrrolo[1,2-a]quinoxalin-4-yl)aniline], which “sensitization of cancer cells to radiation, clonogenic survival (in words)” value [4] is on record?
Answer: significantly sensitizes

Question: What about the “effect on SSA activity (in words)” value (293-SA-GFP cells [5]) of the same molecule?
Answer: does not stimulate SSA

Question: And the “inhibition of D-loop activity of Escherichia coli RecA (in words)” value (E. coli RecA protein)?
Answer: no significant inhibition

Question: What about the “inhibition of D-loop activity of Saccharomyces cerevisiae Rad51 (in words)” value [6] of the same molecule?
Answer: no significant inhibition

Question: What about the “appearance of RAD51 subnuclear foci in response to DNA damage (in words)” value (293-DR-GFP cells [7]) of the same molecule?
Answer: does not inhibit

Question: And the “influence on RAD51-ssDNA binding (in words)” value (RAD51 [2])?
Answer: almost no impact

Question: What about the “D-loop inhibitory activity (in words)” value (RAD51 [8]) of the same molecule?
Answer: allow for D-loop inhibition

Question: Which results are given for `C[C@@]12CCC(=O)c3coc(c31)C(=O)c1cc3c(cc12)C(=O)C=CC3=O` [halenaquinone]?
Answer: RAD51 foci at DSB sites in cells (in words) (human cells): inhibit the formation of RAD51 foci; also recorded: reduces the subnuclear appearance of RAD51 foci; RAD51 ssDNA binding activity (in words) (RAD51 [9]): sparing; RAD51 D-loop activity (in words) (RAD51 [10]): specifically inhibit D-loop formation; RAD51 D-loop activity (in words) (RAD51 [10]; listed as Halenaquinone): strongly inhibit

Question: With `O=C1C(Cl)=C(N2CCOCC2)C(=O)N1c1ccc(Cl)c(Cl)c1` [RI-1] as the molecule, how does the “effect on SSA activity (in words)” value (293-SA-GFP cells [11]) read?
Answer: elevated levels of SSA activity
